The test system of assay [1] is Saccharomyces cerevisiae. Nature of the assay: Antifungal activity against Saccharomyces cerevisiae ATCC 201388 carrying pYES2-hik1-D1153E in SG/-Ura medium after 48 hrs by CLSI susceptibility test. Conditions: ATCC 201388, 48 h. In kind it is functional. Summed up:
(§1)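 CLSI M27 broth MIC, modified so that SG/−Ura served as both inoculum-preparation and test medium in place of RPMI. Uracil is omitted to select for plasmid maintenance. Read after 48 h of incubation. MIC-0 is the concentration causing 90% reduction in growth relative to the untreated control.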

For assay [2], the system named is Saccharomyces cerevisiae. Nature of the assay: Antifungal activity against Saccharomyces cerevisiae ATCC 201388 carrying pYES2-HIK1 in SG/-Ura medium after 48 hrs by CLSI susceptibility test. In kind it is functional. The conditions noted are these: ATCC 201388, 48 h. Summed up:
as §1

The test system of assay [3] is Saccharomyces cerevisiae. Nature of the assay: Antifungal activity against Saccharomyces cerevisiae ATCC 201388 carrying pYES2-hik1-H736V in SD/-Ura medium after 48 hrs by CLSI susceptibility test. In kind it is functional. The conditions noted are these: ATCC 201388, 48 h. A digest of the protocol: (§2)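 Broth MIC following CLSI M27, except that inoculum prep and test medium used SD/−Ura in place of RPMI. Read at 48 h. MIC-0 is the concentration giving 90% growth reduction versus the untreated control.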

Assay [4] concerns Saccharomyces cerevisiae. Nature of the assay: Antifungal activity against Saccharomyces cerevisiae ATCC 201388 carrying pYES2-HIK1 in SD/-Ura medium after 48 hrs by CLSI susceptibility test. The conditions noted are these: ATCC 201388, 48 h. In kind it is functional. Summed up:
as §2

For assay [5], the system named is Saccharomyces cerevisiae. Nature of the assay: Antifungal activity against Saccharomyces cerevisiae ATCC 201388 carrying pYES2-hik1-D1153E in SD/-Ura medium after 48 hrs by CLSI susceptibility test. In kind it is functional. Conditions: ATCC 201388, 48 h. Summed up:
as §2

The test system of assay [6] is Saccharomyces cerevisiae. Description: Antifungal activity against Saccharomyces cerevisiae ATCC 201388 carrying pYES2 in SG/-Ura medium after 48 hrs by CLSI susceptibility test. In kind it is functional. The conditions noted are these: ATCC 201388, 48 h. A digest of the protocol: as §1
In assay [7] the test system is Saccharomyces cerevisiae. Nature of the assay: Antifungal activity against Saccharomyces cerevisiae ATCC 201388 carrying pYES2-hik1-H736V in SG/-Ura medium after 48 hrs by CLSI susceptibility test. In kind it is functional. The conditions noted are these: ATCC 201388, 48 h. A digest of the protocol:
as §1

Assay [8] relates to Saccharomyces cerevisiae. Description: Antifungal activity against Saccharomyces cerevisiae ATCC 201388 carrying pYES2 in SD/-Ura medium after 48 hrs by CLSI susceptibility test. In kind it is functional. The conditions noted are these: ATCC 201388, 48 h. Summed up: as §2
Assay [9] concerns Saccharomyces cerevisiae. Nature of the assay: Elevation of Hog1 phosphorylation Saccharomyces cerevisiae ATCC 201388 carrying pYES2-HIK1 at 25 ppm after 4 hrs in SD/-Ura medium by Western blot analysis. In kind it is functional, organism-based. A digest of the protocol: (§3)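 Overnight cultures in SD/−Ura resuspended in fresh SD/−Ura and grown 4 h, then exposed 10 min to compound (25 ppm), 0.5 M NaCl, or left untreated. Soluble protein from cell extracts Western blotted with anti-p38 antibody against doubly phosphorylated T180/Y182 (phospho-Hog1) and anti-C-terminal Hog1 antibody (total Hog1). Detection by HRP-conjugated secondary antibody with ECL Plus.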
On the technique in general: A western blot detects proteins with antibodies after separation by electrophoresis.

The subject of assay [10] is Saccharomyces cerevisiae. Nature of the assay: Elevation of Hog1 phosphorylation Saccharomyces cerevisiae ATCC 201388 carrying pYES2 at 25 ppm after 4 hrs in SD/-Ura medium by Western blot analysis. In kind it is functional, organism-based. A digest of the protocol:
as §3

The test system of assay [11] is Saccharomyces cerevisiae. Nature of the assay: Elevation of Hog1 phosphorylation Saccharomyces cerevisiae ATCC 201388 carrying deltahog1 gene at 25 ppm after 4 hrs in SD/-Ura medium by Western blot analysis. In kind it is functional, organism-based. A digest of the protocol: as §3

≈ marks a conversion by molar mass, not a printed value. Calls of active or inactive are those of the source. The calls are words filed in the database; no cut-off is given here.

Our source for the MIC90 and Activity values is ChEMBL document CHEMBL1153841, “The antifungal polyketide ambruticin targets the HOG pathway” (2007).

In general, MIC90 refers to an inhibitory concentration at the 90% level, which refers to growth in some studies and to a panel of isolates in others. A low value points to greater potency.

Regarding `C=CC1(C)OC(=O)N(c2cc(Cl)cc(Cl)c2)C1=O` (configuration not stated) [VINCLOZOLIN], the MIC90 was over 32 µg/mL in assay [1]; 16 µg/mL (≈ 55.9 µM) in assay [2]; over 32 µg/mL in assay [3]; over 32 µg/mL in [4]; over 32 µg/mL in assay [5]; over 32 µg/mL in assay [6]. In addition, the MIC90 in assay [7] and in [8] was over 32 µg/mL throughout.
Turning to `CC[C@H]1O[C@@H](/C(C)=C/[C@H](C)/C=C/[C@H]2[C@@H](C)[C@@H]2/C=C/[C@@H]2O[C@H](CC(=O)O)C[C@H](O)[C@H]2O)CC=C1C`, the result in [9] was Active. In addition, the outcome in assay [10] and in [11] was inactive.
Regarding `CC[C@H]1O[C@@H](/C(C)=C/[C@H](C)/C=C/[C@H]2[C@@H](C)[C@@H]2/C=C/[C@@H]2O[C@H](CC(=O)O)C[C@H](N(C)C)[C@H]2O)CC=C1C` [AMBRUTICIN VS3], the MIC90 in [1] was over 32 µg/mL; in [2], 0.5 µg/mL (≈ 0.997 µM); in [3], over 32 µg/mL; in assay [4], over 32 µg/mL; in assay [5], over 32 µg/mL; in assay [6] it was over 32 µg/mL. Further, the MIC90 in assay [7] and in assay [8] was over 32 µg/mL throughout.
`N#Cc1c[nH]cc1-c1cccc2c1OC(F)(F)O2` [FLUDIOXONIL]: the MIC90 in assay [1] was over 32 µg/mL; in [2] it was 2 µg/mL (≈ 8.06 µM); in assay [3], over 32 µg/mL; in assay [4], over 32 µg/mL; in [5] it was over 32 µg/mL; in assay [6] it was over 32 µg/mL. For the same compound, the MIC90 in [7] and in assay [8] was over 32 µg/mL each time.
